Screens as filed in PubChem.
MT stabilizer = stabilizes microtubules in HeLa cells; % tubulin-high responders, % at 10 µM; 200,000 tested, 0.83% active; HeLa tubulin immunostaining HCS, 24 h; share of cells brighter than vehicle mean+2SD;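 active = plate Z-score above 3 for both tubulin-high and condensed-nucleus cell shares, with cell loss under 80%, at 10 µM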;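 note: anti alpha tubulin signal scored within the nucleus-defined area of each cell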
Ba/F3 V617F tox = loss of viability in JAK2V617F-driven Ba/F3 cells; Ba/F3 EpoR-JAK2V617F viability, ATP luminescence; inhibition, % at 5.6 µM; 220,000 tested, 1.1% active; AID 1446;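 active = inhibition above the campaign mean plus 3 SD over all tested compounds, cut at about 24% in these data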;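 note: cytokine-independent growth of Ba/F3 cells driven by EpoR plus mutant JAK2; 0% = DMSO-treated cells and 100% = JAK inhibitor I control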
APP 5UTR inh = APP translation inhibition. SH-SY5Y APP 5'UTR-luciferase reporter, luminescence. 190,000 tested, 0.82% active. inhibition, % at 2 µM;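 active = inhibition above a set limit, derived from the sample mean plus 3 SD, cut at about 45% in these data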
IEC-6 cytotox = IEC-6 cytotoxicity, counter-screen for KLF5 inhibitors. 290,000 tested, 0.78% active. luminescence viability. inhibition, % at 5 µM; in the data active = inhibition above about 22%;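 note: 0% = plate median of test compound wells and 100% = cytotoxic reference compound wells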
BaF3 tox = counter-screen for JAK2V617F inhibitors: parental Ba/F3 viability inhibitors. inhibition, % at 5.6 µM. 220,000 tested, 1.1% active. CellTiter-Glo ATP luminescence. AID 1486;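 active = inhibition above a per-campaign cutoff, the mean inhibition of all tested compounds plus 3 SD, cut at about 27% in these data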;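 note: 0% = DMSO wells and 100% = JAK Inhibitor I control wells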
bCat nuc transl = beta-catenin nuclear translocation modulation; 190,000 tested, 0.3% active; HeLa beta-catenin nuclear translocation, immunofluorescence imaging; AID 1665; nuclear translocation activity, % at 5 µM;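 active = nuclear translocation activity above 50% at 5 µM, with a well cell count of 50 or more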;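 note: per-cell ratio of nuclear to cytoplasmic median beta-catenin stain intensity; plate controls were DMSO negative control for no effect and GSK-3 inhibitor IX positive control for full effect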
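Technique: fluorescence imaging of beta-catenin antibody stain plus DAPI / Material: human HeLa cell line / Incubation: compound treatment 24 h, 37°C, 5% CO2 / Read-out basis: % activation of per-cell nuclear versus cytoplasmic median beta-catenin signal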
* marks the source's active call; other numbers are inactive results. Hits are enriched below; roughly 2.2% of the tested compounds scored in any of these assays.

Results for COc1ccc(N/N=C(\C=N\O)C(=O)c2ccc(OC)cc2)cc1 ?
MT stabilizer: 38*; Ba/F3 V617F tox: 10; APP 5UTR inh: 88*; IEC-6 cytotox: 11; BaF3 tox: 17

What do the screens show for `COc1ccc(-c2nc(CCl)cs2)cc1`?
MT stabilizer: 5; Ba/F3 V617F tox: -3; APP 5UTR inh: -4; IEC-6 cytotox: -2; BaF3 tox: 0; bCat nuc transl: 1

Results for COc1cc(C(=O)Nc2ccc(Br)cc2C(=O)c2cc(OC)c(OC)c(OC)c2)cc(OC)c1OC ?
MT stabilizer: 34*; Ba/F3 V617F tox: -4; APP 5UTR inh: -9; IEC-6 cytotox: 4; BaF3 tox: -3; bCat nuc transl: 4

Results for CCOc1ccc(S(=O)(=O)N2CCc3ccccc3C2)cc1 ?
MT stabilizer: 6; Ba/F3 V617F tox: -2; APP 5UTR inh: -4; IEC-6 cytotox: -2; BaF3 tox: 10; bCat nuc transl: -5

Results for CCC1(C)N=C(N)Nc2nc3cc(C)c(C)cc3n21 (stereo not given) ?
Ba/F3 V617F tox: 73*; IEC-6 cytotox: -5; BaF3 tox: 85*; bCat nuc transl: 0

How did CCc1cc(C(=O)N2CCCC(CCC(=O)N3CCN(c4ccccn4)CC3)C2)no1 (stereo not given) do in these assays?
MT stabilizer: 2; Ba/F3 V617F tox: 4; APP 5UTR inh: 11; IEC-6 cytotox: 9; BaF3 tox: 1; bCat nuc transl: 0

How did O=C(NC(=S)Nc1ncc(Br)cc1Br)c1ccccc1 do in these assays?
IEC-6 cytotox: -3

How did CCOc1[nH]n(-c2ccccc2)c(=O)c1C=NCc1ccncc1 do in these assays?
MT stabilizer: 7; Ba/F3 V617F tox: 8; APP 5UTR inh: 49*; IEC-6 cytotox: 7; BaF3 tox: 8; bCat nuc transl: -3

What do the screens show for `CC1(C)CC2(CCO1)OC(=O)CC2C(=O)Nc1ccccc1Cl` (stereo not given)?
MT stabilizer: 3; Ba/F3 V617F tox: 3; APP 5UTR inh: 7; IEC-6 cytotox: -2; BaF3 tox: 90*; bCat nuc transl: 0

How did Cc1ccccc1-n1cnc2cc(NCc3cccs3)ccc21 do in these assays?
MT stabilizer: 27*; Ba/F3 V617F tox: -1; APP 5UTR inh: -12; IEC-6 cytotox: -4; BaF3 tox: 6; bCat nuc transl: 15

What do the screens show for `CCCC(=O)OCCNc1cc(Sc2nc3ccccc3[nH]2)c2nonc2c1[N+](=O)[O-]`?
MT stabilizer: 7; Ba/F3 V617F tox: -2; APP 5UTR inh: 74*; IEC-6 cytotox: 7; BaF3 tox: -1; bCat nuc transl: 0

Results for COc1ccc(CCNCC2C(Oc3ccc(Cl)cc3)C(=O)N2c2ccccc2C)cc1OC (stereo not given) ?
MT stabilizer: 5; Ba/F3 V617F tox: 7; APP 5UTR inh: -15; IEC-6 cytotox: 2; BaF3 tox: 5; bCat nuc transl: 0

Results for COc1cc(C(=O)Nc2ccc(S(=O)(=O)N(C)c3ccccc3)cc2)cc(OC)c1OC ?
MT stabilizer: 2; Ba/F3 V617F tox: 3; APP 5UTR inh: -3; IEC-6 cytotox: -1; BaF3 tox: 4; bCat nuc transl: 1

What do the screens show for `Cc1ccc2[nH]c(C)cc(=S)c2c1`?
MT stabilizer: 23*; Ba/F3 V617F tox: 0; APP 5UTR inh: -1; IEC-6 cytotox: -1; BaF3 tox: 4; bCat nuc transl: 2

How did Cc1cnc(C(=O)Nc2ccc(C(C)C)cc2)cn1 do in these assays?
MT stabilizer: 18*; Ba/F3 V617F tox: -1; APP 5UTR inh: -78; IEC-6 cytotox: -2; BaF3 tox: -1; bCat nuc transl: 19

How did Cc1ccc(C2C(C#N)=C(N)Oc3cc(N)ccc32)cc1 (stereo not given) do in these assays?
IEC-6 cytotox: -4

How did CCCCOc1ccc(CN=C(N)N)cc1Cl do in these assays?
Ba/F3 V617F tox: 15; IEC-6 cytotox: 8; BaF3 tox: 35*; bCat nuc transl: 4

Results for CCN1CCc2c(sc(N)c2C#N)C1 ?
MT stabilizer: 2; Ba/F3 V617F tox: -2; APP 5UTR inh: 66*; IEC-6 cytotox: 1; BaF3 tox: 1; bCat nuc transl: 2

What do the screens show for `Cc1ccc(CNc2ncnc3cc(Cl)ccc23)cc1`?
IEC-6 cytotox: 10

What do the screens show for `O=C(CSc1ccc(Cl)cc1)Nc1ccccc1N1CCN(C(=O)c2ccccc2)CC1`?
MT stabilizer: 4; Ba/F3 V617F tox: 2; APP 5UTR inh: -20; IEC-6 cytotox: 3; BaF3 tox: 68*

Results for COc1ccc(NC(=O)CSCc2cc(=O)n3nc(C4CC4)sc3n2)cc1 ?
IEC-6 cytotox: -3

What do the screens show for `CCOc1nc2ccccc2cc1C=O`?
MT stabilizer: 5; Ba/F3 V617F tox: 1; APP 5UTR inh: 57*; IEC-6 cytotox: -4; BaF3 tox: 6; bCat nuc transl: -1

What do the screens show for `CCc1ccc2oc(-c3ccc(NC(C)=O)cc3)nc2c1`?
IEC-6 cytotox: 7

What do the screens show for `COc1ccc2[nH]c3c(N4CCN(Cc5ccc6c(c5)OCO6)CC4)ncnc3c2c1`?
MT stabilizer: 21*; Ba/F3 V617F tox: 4; APP 5UTR inh: -2; IEC-6 cytotox: 5; BaF3 tox: 10; bCat nuc transl: 4

What do the screens show for `CN(C)c1ccc(-c2nn3c(-c4ccc(Cl)cc4Cl)nnc3s2)cc1`?
MT stabilizer: 30*; Ba/F3 V617F tox: -4; APP 5UTR inh: 40; IEC-6 cytotox: 2; BaF3 tox: -3; bCat nuc transl: 53*

Results for Cc1cc(C)n(-c2ccc(NC(=O)C3CCCCN3Cc3cccc4c3OCO4)cc2)n1 (stereo not given) ?
IEC-6 cytotox: 10

Results for Oc1cccc(C2c3[nH]c4ccccc4c3CCN2Cc2ccc3c(c2)CCO3)c1 (stereo not given) ?
MT stabilizer: 8.2*; Ba/F3 V617F tox: 0; APP 5UTR inh: -2; IEC-6 cytotox: 14; BaF3 tox: 3; bCat nuc transl: 10

How did C/C(=N\NC(=O)CC1N=C(Cc2ccccc2)NNC1=O)c1ccccc1 (stereo not given) do in these assays?
MT stabilizer: 4; Ba/F3 V617F tox: -2; APP 5UTR inh: 0; IEC-6 cytotox: 1; BaF3 tox: 0; bCat nuc transl: 0

How did COc1ccc(N(Cc2ccccc2)N=O)cc1 do in these assays?
IEC-6 cytotox: 3

Results for Cc1cc(/C=C(\C#N)C(=O)N2CCOCC2)c(C)n1C1CCCC1 ?
Ba/F3 V617F tox: -2; IEC-6 cytotox: 1; BaF3 tox: 4; bCat nuc transl: -2

What do the screens show for `Cc1ccc(-n2ncc3c(=O)n(CC(=O)N(C(C)C)C(C)C)cnc32)cc1`?
IEC-6 cytotox: -6

What do the screens show for `O=c1oc2ccccc2c(Cl)c1CN1CCCCC1`?
MT stabilizer: 3; Ba/F3 V617F tox: 3; APP 5UTR inh: -6; IEC-6 cytotox: 8; BaF3 tox: 4; bCat nuc transl: -1
